From ChEMBL document CHEMBL2346552, “A novel metformin derivative, HL010183, inhibits proliferation and invasion of triple-negative breast cancer cells” (Bioorg Med Chem, 2013)
Where a name gives a salt, the structure may show the parent alone. Active and inactive are the calls of the source. The rule behind the calls is not given here.

Legend:
Hs-578T [1] = test: Cytotoxicity against triple-negative human Hs578T cells assessed as growth inhibition after 24 hrs by MTT assay; type: functional, cell-based
MDA-MB-231 [2] = test: Cytotoxicity against triple-negative human MDA-MB-231 cells assessed as growth inhibition after 24 hrs by MTT assay; type: functional, cell-based; details: MDA-MB-231, 24 h
Hs-578T [3] = test: Antiinvasive activity against triple-negative human Hs578T cells at 5 mM after 17 hrs by light microscopic analysis relative to control; type: functional
Hs-578T [4] = test: Antiinvasive activity against triple-negative human Hs578T cells after 17 hrs by light microscopic analysis; type: functional, cell-based
Procedure, shortened: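 Transwell filter invasion assay; serum-free medium with 0.1% BSA plus drug in the lower chamber, 5 × 10⁴ Hs578T cells plus drug in the upper chamber. Invaded cells on the underside of the filter counted by light microscopy at 400× after 17 h, thirteen fields per filter, each sample in triplicate. Hs578T cultured in DMEM at 37 °C, 5% CO₂.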

Hs-578T [5] = test: Antiinvasive activity against triple-negative human Hs578T cells assessed as downregulation of MMP2 level by immunoblot analysis; type: functional, cell-based
[6] = molecular target: Serine/threonine-protein kinase mTOR (Homo sapiens) (UniProt P42345); test: Inhibition of mTOR phosphorylation in triple-negative human […] cells at 20 mM after 24 hrs by immunoblot analysis; type: cell-based
Procedure, shortened: (§1)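 Hs578T cells exposed to compound for 24 h at 0.05–0.2 mM or 5–20 mM. Lysates were made in Triton X-100 buffer (pH 7.4, NaF, EGTA, DTT, Na3VO4, protease inhibitors) and run on 10% SDS–PAGE. Immunoblots were probed with anti-phospho AMPK or anti-phospho mTOR antibody.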

[7] = molecular target: 5'-AMP-activated protein kinase catalytic subunit alpha-2 (Homo sapiens) (UniProt P54646); test: Activation of AMPK in triple-negative human […] cells at 20 mM after 24 hrs by immunoblot analysis; type: cell-based; procedure, shortened: as §1
Chain of 5'-AMP-activated protein kinase catalytic subunit alpha-2 (Homo sapiens) (P54646 whole entry, looked up): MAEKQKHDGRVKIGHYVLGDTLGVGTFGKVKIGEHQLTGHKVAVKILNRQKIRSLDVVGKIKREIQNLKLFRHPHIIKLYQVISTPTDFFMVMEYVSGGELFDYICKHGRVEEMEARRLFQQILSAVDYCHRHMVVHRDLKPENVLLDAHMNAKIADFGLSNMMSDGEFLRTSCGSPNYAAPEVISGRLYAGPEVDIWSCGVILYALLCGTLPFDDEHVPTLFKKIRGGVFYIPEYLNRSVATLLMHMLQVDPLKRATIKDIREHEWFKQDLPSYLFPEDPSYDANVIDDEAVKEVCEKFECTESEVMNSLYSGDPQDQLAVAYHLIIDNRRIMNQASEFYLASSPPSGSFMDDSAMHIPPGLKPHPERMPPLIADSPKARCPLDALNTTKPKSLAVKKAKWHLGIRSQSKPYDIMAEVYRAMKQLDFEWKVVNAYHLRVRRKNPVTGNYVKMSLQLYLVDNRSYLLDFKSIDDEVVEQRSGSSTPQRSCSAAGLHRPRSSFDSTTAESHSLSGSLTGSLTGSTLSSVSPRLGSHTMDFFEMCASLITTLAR

Hs-578T [8] = test: Antiinvasive activity against triple-negative human Hs578T cells at 10 mM after 17 hrs by light microscopic analysis; type: functional, cell-based
Procedure, shortened: (§2)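 Transwell invasion with polycarbonate filters. 5 × 10^4 Hs578T cells were placed in the upper chamber with drug, and the lower chamber held serum-free medium with 0.1% BSA plus drug. After 17 h, cells invaded to the filter underside were counted by light microscopy (400×) in 13 fields per filter. Each sample was run in triplicate.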

Hs-578T [9] = test: Antiinvasive activity against triple-negative human Hs578T cells assessed as downregulation of MMP9 level at 5 to 20 mM after 24 hrs by gelatin zymogram assay; type: functional, cell-based
Procedure, shortened: (§3)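 Hs578T cells were cultured 24 h in serum-free medium containing compound at 0.05–0.2 mM or 5–20 mM. Gelatinolytic activity of the conditioned medium was resolved by gelatin zymography (MMP-2 72 kDa, MMP-9 92 kDa). Relative band intensities were quantified by densitometry.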

Hs-578T [10] = test: Antiinvasive activity against triple-negative human Hs578T cells at 20 mM after 17 hrs by light microscopic analysis; type: functional, cell-based; procedure, shortened: as §2
Hs-578T [11] = test: Antiinvasive activity against triple-negative human Hs578T cells assessed as downregulation of MMP2 level after 24 hrs by gelatin zymogram assay; type: functional, cell-based; procedure, shortened: as §3
MDA-MB-231 [12] = test: Antitumor activity against triple-negative human MDA-MB-231 cells xenografted in BALB/c athymic nude mouse assessed as tumor growth inhibition at 100 mg/kg, po qd measured for 35 days relative to vehicle-treated control; type: functional; details: MDA-MB-231, 840 h, read-out: TGI
Procedure, shortened: (§4)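 MDA-MB-231 cells (5 × 10^6 in 0.1 mL serum-free medium) were injected s.c. into the right lower flank of nude mice. At tumor volumes of 100–130 mm³, mice (n = 6) received oral gavage once daily for 35 days at 25, 50, 100 or 500 mg/kg. Caliper volumes, (length × width²)/2, were taken three times weekly. Inhibition was calculated versus the vehicle group.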

Mus musculus [13] = test: Toxicity in BALB/c athymic nude mouse xenografted with triple-negative human MDA-MB-231 cells assessed as body weight change at 25 to 100 mg/kg, po qd measured for 35 days relative to vehicle-treated control; type: organism-based; parameters: dose 25-100 mg/kg, route oral; details: in vivo, 840 h
Procedure, shortened: (§5)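 MDA-MB-231 s.c. xenograft in nude mice (n = 6), dosed orally by gavage once daily for 35 days at 25–100 or 500 mg/kg. Body weights were recorded three times weekly and compared with vehicle-treated mice.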

MDA-MB-231 [14] = test: Antitumor activity against triple-negative human MDA-MB-231 cells xenografted in BALB/c athymic nude mouse assessed as tumor growth inhibition at 25 mg/kg, po qd measured for 35 days relative to vehicle-treated control; type: functional; details: MDA-MB-231, 840 h, read-out: TGI; procedure, shortened: as §4
MDA-MB-231 [15] = test: Induction of apoptosis in triple-negative human MDA-MB-231 cells assessed as dead cells at 0.1 mM after 24 hrs by annexin V-FITC/propidium iodide staining-based flow cytometric analysis relative to control; type: functional
Procedure, shortened: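 MDA-MB-231 cells grown in DMEM at 37 °C, 5% CO2, then exposed for 24 h to agent dissolved in DMSO. Cells were stained at 1 × 10^6 cells/ml with FITC-annexin V and/or propidium iodide and analysed by flow cytometry as quadrant dot plots. Lower left is viable, lower right early apoptotic, upper right/left late apoptotic/necrotic (membrane integrity lost).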

MDA-MB-231 [16] = test: Induction of apoptosis in triple-negative human MDA-MB-231 cells assessed as viable cells at 0.1 mM after 24 hrs by annexin V-FITC/propidium iodide staining-based flow cytometric analysis relative to control; type: functional; details: MDA-MB-231, 24 h, read-out: Activity
Procedure, shortened: (§6)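 MDA-MB-231 cells treated 24 h at 0.1 or 10 mM were stained with FITC-annexin V and propidium iodide and analyzed by flow cytometry. Quadrants: annexin−/PI− viable; annexin+/PI− early apoptotic; PI+ late apoptotic/necrotic.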

Hs-578T [17] = test: Ratio of metformin IC50 to compound IC50 for triple-negative human Hs578T cells; type: functional
Procedure, shortened: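 Hs578T cells were exposed to compounds for 24 h and viability was read by MTT (4 h, formazan dissolved in DMSO, OD 540 nm), in triplicate. The ratio uses IC50 values from this assay.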

MDA-MB-231 [18] = test: Induction of apoptosis in triple-negative human MDA-MB-231 cells assessed as early apoptotic cells at 0.1 mM after 24 hrs by annexin V-FITC/propidium iodide staining-based flow cytometric analysis relative to control; type: functional; procedure, shortened: as §6
[19] = molecular target: Serine/threonine-protein kinase mTOR (Homo sapiens) (UniProt P42345); test: Ratio of compound activity to metformin activity for inhibition of mTOR phosphorylation in triple-negative human […] cells; type: cell-based
[20] = molecular target: 5'-AMP-activated protein kinase catalytic subunit alpha-2 (Homo sapiens) (UniProt P54646); test: Activation of AMPK in triple-negative human […] cells at 0.2 mM after 24 hrs by immunoblot analysis; type: cell-based; procedure, shortened: as §1
[21] = molecular target: Serine/threonine-protein kinase mTOR (Homo sapiens) (UniProt P42345); test: Inhibition of mTOR phosphorylation in triple-negative human […] cells at 0.2 mM after 24 hrs by immunoblot analysis; type: cell-based; procedure, shortened: as §1
MDA-MB-231 [22] = test: Induction of apoptosis in triple-negative human MDA-MB-231 cells assessed as apoptotic cells at 0.1 mM after 24 hrs by annexin V-FITC/propidium iodide staining-based flow cytometric analysis relative to control; type: functional; procedure, shortened: as §6
Hs-578T [23] = test: Ratio of compound activity to metformin activity for inhibition of triple-negative human Hs578T cells invasiveness; type: functional
[24] = molecular target: 5'-AMP-activated protein kinase catalytic subunit alpha-2 (Homo sapiens) (UniProt P54646); test: Ratio of compound activity to metformin activity for activation of AMPK in triple-negative human […] cells; type: cell-based
MDA-MB-231 [25] = test: Ratio of compound activity to metformin activity for tumor growth inhibition of triple-negative human MDA-MB-231 cells xenografted in BALB/c athymic nude mouse; type: functional
Hs-578T [26] = test: Antiinvasive activity against triple-negative human Hs578T cells assessed as downregulation of MMP9 level at 0.05 to 0.2 mM after 24 hrs by gelatin zymogram assay; type: functional, cell-based; procedure, shortened: as §3
MDA-MB-231 [27] = test: Antitumor activity against triple-negative human MDA-MB-231 cells xenografted in BALB/c athymic nude mouse assessed as tumor growth inhibition at 50 mg/kg, po qd measured for 35 days relative to vehicle-treated control; type: functional; details: MDA-MB-231, 840 h, read-out: TGI; procedure, shortened: as §4
Hs-578T [28] = test: Antiinvasive activity against triple-negative human Hs578T cells at 0.2 mM after 17 hrs by light microscopic analysis relative to control; type: functional; procedure, shortened: as §2
MDA-MB-231 [29] = test: Induction of apoptosis in triple-negative human MDA-MB-231 cells assessed as viable cells at 10 mM after 24 hrs by annexin V-FITC/propidium iodide staining-based flow cytometric analysis relative to control; type: functional; details: MDA-MB-231, 24 h, read-out: Activity; procedure, shortened: as §6
MDA-MB-231 [30] = test: Induction of apoptosis in triple-negative human MDA-MB-231 cells assessed as apoptotic cells at 10 mM after 24 hrs by annexin V-FITC/propidium iodide staining-based flow cytometric analysis relative to control; type: functional; procedure, shortened: as §6
MDA-MB-231 [31] = test: Induction of apoptosis in triple-negative human MDA-MB-231 cells assessed as early apoptotic cells at 10 mM after 24 hrs by annexin V-FITC/propidium iodide staining-based flow cytometric analysis relative to control; type: functional; procedure, shortened: as §6
MDA-MB-231 [32] = test: Induction of apoptosis in triple-negative human MDA-MB-231 cells assessed as dead cells at 10 mM after 24 hrs by annexin V-FITC/propidium iodide staining-based flow cytometric analysis relative to control; type: functional
Procedure, shortened: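 MDA-MB-231 cells grown in DMEM at 37 °C, 5% CO2, then exposed for 24 h to agent dissolved in distilled water. Cells were stained at 1 × 10^6 cells/ml with FITC-annexin V and/or propidium iodide for flow cytometry and read as quadrant dot plots. Lower left is viable, lower right early apoptotic, upper quadrants late apoptotic/necrotic.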

Mus musculus [33] = test: Toxicity in BALB/c athymic nude mouse xenografted with triple-negative human MDA-MB-231 cells assessed as body weight change at 500 mg/kg, po qd measured for 35 days relative to vehicle-treated control; type: organism-based; parameters: dose 500 mg/kg, route oral; details: in vivo, 840 h; procedure, shortened: as §5

With `N=C(N)NC(=N)NCCc1ccccc1` [PHENFORMIN ACETIC ACID SALT] the IC50 (Hs-578T [1]) was 0.9 mM and the IC50 (MDA-MB-231 [2]) was 1.68 mM.

`CN(C)C(=N)NC(=N)N.NCC1(CC(=O)O)CCCCC1` [METFORMIN GABAPENTIN SALT] gave an IC50 (Hs-578T [1]) of 4 mM, an IC50 (MDA-MB-231 [2]) of 16.1 mM and an inhibition at 5000 µM (Hs-578T [3]) of 73.6%.

`CN(C)C(=N)NC(=N)N.NCCCC(=O)O` [listing 1 of 2 here] was tested, and the Activity (Hs-578T [4]) was “Dose-dependent effect”.

For `CN(C)C(=N)NC(=N)N`, the Activity (Hs-578T [5]) was “Dose-dependent effect”, the inhibition [6] was “Active” and the Activity [7] was “Active”. The inhibition (Hs-578T [8]) was “inactive”, the Activity (Hs-578T [9]) was “inactive” and the inhibition (Hs-578T [10]) was “Active”. For the same compound, the Activity (Hs-578T [11]) was “Dose-dependent effect”.

Work on `CC(C)C[C@H](CN)CC(=O)O.CN(C)C(=N)NC(=N)N` [METFORMIN PREGABALIN SALT] yielded an IC50 (Hs-578T [1]) of 7.2 mM, an IC50 (MDA-MB-231 [2]) of 17.7 mM and an inhibition at 5000 µM (Hs-578T [3]) of 64.6%.

In the case of `CCCc1ccccc1Nc1nc(N)nc(N(C)C)n1.Cl`, the inhibition in vivo at 100 mg/kg (MDA-MB-231 [12]) is reported as 27.9%, the Activity (Hs-578T [5]) is reported as “Dose-dependent effect” and the IC50 (Hs-578T [1]) is reported as 0.28 mM. The Activity (Mus musculus [13]) was “Non-toxic”, the inhibition in vivo at 25 mg/kg (MDA-MB-231 [14]) was 6.2% and the Activity (MDA-MB-231 [15]) was 1.6%. For the same compound, the IC50 (MDA-MB-231 [2]) was 0.28 mM, the viability at 100 µM (MDA-MB-231 [16]) was 78.4% and the “Ratio IC50” value (Hs-578T [17]) was 100. For the same compound, the Activity (MDA-MB-231 [18]) was 3.1%, the Ratio [19] was 100 and the Activity [20] was “Active”. The inhibition [21] was “Active”, the Activity (MDA-MB-231 [22]) was 17% and the Ratio (Hs-578T [23]) was 100. The Ratio [24] was 100, the Ratio (MDA-MB-231 [25]) was 5 and the Activity (Hs-578T [26]) was “inactive”. For the same compound, the inhibition in vivo at 50 mg/kg (MDA-MB-231 [27]) was 17.4%, the Activity (Hs-578T [11]) was “Dose-dependent effect” and the inhibition at 200 µM (Hs-578T [28]) was 36.6%.

Work on `CN(C)C(=N)NC(=N)N.Cl` [METFORMIN HYDROCHLORIDE] yielded a viability at 10000 µM (MDA-MB-231 [29]) of 82.4%, an Activity (MDA-MB-231 [30]) of 15.3% and an IC50 (Hs-578T [1]) of 26.8 mM. The Activity (MDA-MB-231 [31]) was 1.8%, the IC50 (MDA-MB-231 [2]) was 58.4 mM and the Activity (MDA-MB-231 [32]) was 0.5%. The Activity (Mus musculus [33]) was “Non-toxic”.

`CN(C)C(=N)NC(=N)N.NCCCC(=O)O` [listing 2 of 2 here] gave an IC50 (Hs-578T [1]) of 9.1 mM, an IC50 (MDA-MB-231 [2]) of 41.5 mM and an inhibition at 5000 µM (Hs-578T [3]) of 43.6%.
